{
  "source": "ChEMBL document CHEMBL4680186",
  "about": "“New azole antifungals with a fused triazinone scaffold” (Eur J Med Chem, 2020)",
  "key": {"[1]": {"tested_on": "Pichia kudriavzevii (Candida krusei)", "experiment": "Antifungal activity against fluconazole-resistant Candida krusei CAKR8 assessed as reduction in microbial growth after 24 hrs by resazurin staining based spectrofluorometric method", "conditions": "CAKR8, 24 h"}, "Candida albicans [2]": {"tested_on": "Candida albicans", "experiment": "Inhibition of sterol biosynthesis in Candida albicans CAAL93 assessed as 14alpha-methylfecosterol level at 10 ng/ml after 18 hrs by GC-MS analysis relative to control", "format": "functional", "set-up": "scale not given: the % may be the effect or the level left", "method_in_brief": "(§1)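 C. albicans CAAL93 blastospores were grown 18 h at 35 °C with stirring in 50 mL Sabouraud broth, with drug added before incubation. Cells were pelleted and saponified in ethanolic KOH at 80 °C for 60 min, and sterols extracted with hexane. Analysis by GC-MS (EI 70 eV, splitless injection at 250 °C, helium carrier); sterols identified by fragmentation pattern.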"}, "[3]": {"experiment": "Toxicity in CRL:WI rat assessed as behavioral changes at 300 mg/kg, po up to 14 days", "format": "organism-based", "conditions": "in vivo, 336 h, time <=14 day", "method_in_brief": "(§2)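 Acute oral toxicity in rats: single gavage dose of 300 mg/kg bw (two groups). Behaviour, body weight change, toxicity signs and mortality were recorded at 30 min, 1, 2, 4 and 6 h after dosing, then daily for 14 days.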"}, "Rhizopus arrhizus [4]": {"tested_on": "Rhizopus arrhizus", "experiment": "Antifungal activity against Rhizopus oryzae RHPOR2 assessed as reduction in microbial growth after 24 hrs by broth microdilution method", "format": "functional", "method_in_brief": "(§3)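 CLSI M38 broth microdilution in RPMI 1640 buffered to pH 7.0 with MOPS. Drugs were diluted in DMSO then medium; final range 0.032-16 mg/L. Conidia or sporangiospores came from 7-day potato dextrose agar cultures; diluted (2×) inocula were 0.9×10^4–4.7×10^4 CFU/mL. Incubation at 35 °C, read at 48 h except Zygomycetes at 24 h. MIC read visually as lowest concentration preventing 100% growth; duplicate.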"}, "Candida albicans [5]": {"tested_on": "Candida albicans", "experiment": "Inhibition of sterol biosynthesis in Candida albicans CAAL93 assessed as other sterols level at 10 ng/ml after 18 hrs by GC-MS analysis (Rvb < 1%)", "format": "functional", "set-up": "scale not given: the % may be the effect or the level left", "method_in_brief": "as §1"}, "Candida albicans [6]": {"tested_on": "Candida albicans", "experiment": "Inhibition of sterol biosynthesis in Candida albicans CAAL93 assessed as episterol level at 1 ng/ml after 18 hrs by GC-MS analysis (reference value: 2%)", "format": "functional", "set-up": "scale not given: the % may be the effect or the level left"}, "Candida albicans [7]": {"tested_on": "Candida albicans", "experiment": "Inhibition of sterol biosynthesis in Candida albicans CAAL93 assessed as zymosterol level at 1 ng/ml after 18 hrs by GC-MS analysis (reference value: 1.6%)", "format": "functional", "set-up": "scale not given: the % may be the effect or the level left"}, "Candida albicans [8]": {"tested_on": "Candida albicans", "experiment": "Antifungal activity against Candida albicans CAAL93 infected in Swiss mouse assessed as survival at 10 mg/kg, po after 14 days relative to control", "format": "functional", "conditions": "336 h, time 14 day", "method_in_brief": "(§4)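 Swiss mice (~25 g) immunosuppressed with prednisolone 30 mg/kg s.c. one day before challenge; day 0 i.v. infection with C. albicans blastoconidia (5.10⁶ yeast/mL, 100 µL). Oral dosing 1 h post-infection, once daily for 5 days, 10 mg/kg (CAAL93) or 15 mg/kg (DSY292), vehicle 40% DMSO/25% Tween80/35% olive oil. Mice given 50% grapefruit juice ad libitum. Survival followed 14 days (log-rank Mantel-Cox).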"}, "Candida albicans [9]": {"tested_on": "Candida albicans", "experiment": "Inhibition of sterol biosynthesis in Candida albicans CAAL93 assessed as ergostadienol level at 10 ng/ml after 18 hrs by GC-MS analysis (reference value: 1.6%)", "format": "functional", "set-up": "scale not given: the % may be the effect or the level left", "method_in_brief": "as §1"}, "[10]": {"experiment": "Toxicity in CRL:WI rat assessed as weight gain at 300 mg/kg, po up to 14 days", "format": "organism-based", "conditions": "in vivo, 336 h, time <=14 day", "method_in_brief": "as §2"}, "Fusarium sp.": {"tested_on": "Fusarium sp.", "experiment": "Antifungal activity against Fusarium sp. assessed as reduction in microbial growth […] by broth microdilution method", "format": "functional"}, "Mucor circinelloides": {"tested_on": "Mucor circinelloides", "experiment": "Antifungal activity against Mucor circinelloides MURI1 assessed as reduction in microbial growth after 24 hrs by broth microdilution method", "format": "functional", "method_in_brief": "as §3"}, "[11]": {"tested_on": "Pichia kudriavzevii (Candida krusei)", "experiment": "Antifungal activity against fluconazole-resistant Candida krusei CAKR7 assessed as reduction in microbial growth after 24 hrs by resazurin staining based spectrofluorometric method", "conditions": "CAKR7, 24 h"}, "Candida albicans [12]": {"tested_on": "Candida albicans", "experiment": "Inhibition of sterol biosynthesis in Candida albicans CAAL93 assessed as lanosterol level at 1 ng/ml after 18 hrs by GC-MS analysis (reference value: 1.6%)", "format": "functional", "set-up": "scale not given: the % may be the effect or the level left"}, "Candida albicans [13]": {"tested_on": "Candida albicans", "experiment": "Inhibition of sterol biosynthesis in Candida albicans CAAL93 assessed as other sterols level at 1 ng/ml after 18 hrs by GC-MS analysis (Rvb < 1%)", "format": "functional", "set-up": "scale not given: the % may be the effect or the level left"}, "Candida albicans [14]": {"tested_on": "Candida albicans", "experiment": "Inhibition of sterol biosynthesis in Candida albicans CAAL93 assessed as ergosterol level at 1 ng/ml after 18 hrs by GC-MS analysis (reference value: 89.7%)", "format": "functional", "set-up": "scale not given: the % may be the effect or the level left"}, "Candida albicans [15]": {"tested_on": "Candida albicans", "experiment": "Inhibition of ergosterol biosynthesis in Candida albicans CAAL93 after 18 hrs by GC-MS analysis", "format": "functional", "conditions": "dose 1-10 ng/ml"}, "Candida albicans [16]": {"tested_on": "Candida albicans", "experiment": "Inhibition of sterol biosynthesis in Candida albicans CAAL93 assessed as ergosterol level at 10 ng/ml after 18 hrs by GC-MS analysis (reference value: 89.7%)", "format": "functional", "set-up": "scale not given: the % may be the effect or the level left", "method_in_brief": "as §1"}, "Candida albicans [17]": {"tested_on": "Candida albicans", "experiment": "Inhibition of sterol biosynthesis in Candida albicans CAAL93 assessed as ergostadienol level at 1 ng/ml after 18 hrs by GC-MS analysis (reference value: 1.6%)", "format": "functional", "set-up": "scale not given: the % may be the effect or the level left"}, "Candida albicans [18]": {"tested_on": "Candida albicans", "experiment": "Antifungal activity against Candida albicans CAAL93 infected in Swiss mouse assessed as reduction in kidney fungal burden at 10 mg/kg, po after 14 days", "format": "functional, organism-based", "conditions": "time 14.0 day"}, "Scedosporium apiospermum": {"tested_on": "Scedosporium apiospermum", "experiment": "Antifungal activity against Scedosporium apiospermum SCAP1 assessed as reduction in microbial growth […] by broth microdilution method", "format": "functional"}, "Candida albicans [19]": {"tested_on": "Candida albicans", "experiment": "Inhibition of sterol biosynthesis in Candida albicans CAAL93 assessed as fecosterol level at 1 ng/ml after 18 hrs by GC-MS analysis relative to control", "format": "functional", "set-up": "scale not given: the % may be the effect or the level left"}, "Rhizopus arrhizus [20]": {"tested_on": "Rhizopus arrhizus", "experiment": "Antifungal activity against Rhizopus oryzae RHPOR1 assessed as reduction in microbial growth after 24 hrs by broth microdilution method", "format": "functional", "method_in_brief": "as §3"}, "Candida albicans [21]": {"tested_on": "Candida albicans", "experiment": "Inhibition of sterol biosynthesis in Candida albicans CAAL93 assessed as eburicol level at 10 ng/ml after 18 hrs by GC-MS analysis relative to control", "format": "functional", "set-up": "scale not given: the % may be the effect or the level left", "method_in_brief": "as §1"}, "Candida albicans [22]": {"tested_on": "Candida albicans", "experiment": "Inhibition of ergosterol biosynthesis in Candida albicans CAAL93 at 1 ng/ml after 18 hrs by GC-MS analysis relative to control", "format": "functional"}, "Candida albicans [23]": {"tested_on": "Candida albicans", "experiment": "Inhibition of ergosterol biosynthesis in Candida albicans CAAL93 at 10 ng/ml after 18 hrs by GC-MS analysis relative to control", "format": "functional"}, "[24]": {"experiment": "Toxicity in CRL:WI rat assessed as hunched back at 300 mg/kg, po up to 14 days", "format": "organism-based", "conditions": "in vivo, 336 h, time <=14 day", "method_in_brief": "as §2"}, "[25]": {"experiment": "Toxicity in CRL:WI rat assessed as mortality at 300 mg/kg, po up to 14 days", "format": "organism-based", "conditions": "in vivo, 336 h, time <=14 day", "method_in_brief": "as §2"}, "Candida albicans [26]": {"tested_on": "Candida albicans", "experiment": "Inhibition of sterol biosynthesis in Candida albicans CAAL93 assessed as eburicol level at 1 ng/ml after 18 hrs by GC-MS analysis relative to control", "format": "functional", "set-up": "scale not given: the % may be the effect or the level left"}, "Candida albicans [27]": {"tested_on": "Candida albicans", "experiment": "Antifungal activity against Candida albicans DSY292 harboring Erg1l G464S/R467K/Y132 mutant infected in Swiss mouse assessed as survival at 15 mg/kg, po after 10 days", "format": "functional, organism-based", "conditions": "time 10.0 day", "method_in_brief": "as §4"}, "Candida albicans [28]": {"tested_on": "Candida albicans", "experiment": "Antifungal activity against Candida albicans DSY292 harboring Erg1l G464S/R467K/Y132 infected in Swiss mouse assessed as reduction in kidney fungal burden at 10 mg/kg, po after 14 days", "format": "functional, organism-based", "conditions": "time 14.0 day"}, "Candida albicans [29]": {"tested_on": "Candida albicans", "experiment": "Inhibition of sterol biosynthesis in Candida albicans CAAL93 assessed as lanosterol level at 10 ng/ml after 18 hrs by GC-MS analysis (reference value: 1.6%)", "format": "functional", "set-up": "scale not given: the % may be the effect or the level left", "method_in_brief": "as §1"}},
  "note": "Calls of active or inactive are those of the source. The calls are words filed in the database; no cut-off is given here.",
  "data": [
    {"smiles": "COc1ccc(-c2cc3cnn([C@H](C)[C@](O)(Cn4cncn4)c4ccc(F)cc4F)c(=O)n3c2)cc1", "values": [
      {"measurement": "MIC", "setting": "[1]", "result": 0.081, "unit": "µg/mL"},
      {"measurement": "Activity", "setting": "Candida albicans [2]", "result": 3.6, "unit": "%"},
      {"measurement": "Activity", "setting": "[3]", "result": "Toxic"},
      {"measurement": "MIC", "setting": "Rhizopus arrhizus [4]", "result": 0.094, "unit": "µg/mL"},
      {"measurement": "Activity", "setting": "Candida albicans [5]", "result": 5, "unit": "%"},
      {"measurement": "Activity", "setting": "Candida albicans [6]", "result": 11, "unit": "%"},
      {"measurement": "Activity", "setting": "Candida albicans [7]", "result": 3.3, "unit": "%"},
      {"measurement": "survival at 10 mg/kg", "setting": "Candida albicans [8]", "result": 100, "unit": "%"},
      {"measurement": "Activity", "setting": "Candida albicans [9]", "result": 1.1, "unit": "%"},
      {"measurement": "Activity", "setting": "[10]", "result": "Non-Toxic"},
      {"measurement": "MIC", "setting": "Fusarium sp.", "result": "> 16", "unit": "µg/mL"},
      {"measurement": "MIC", "setting": "Mucor circinelloides", "result": 0.19, "unit": "µg/mL"},
      {"measurement": "MIC", "setting": "[11]", "result": 0.062, "unit": "µg/mL"},
      {"measurement": "Activity", "setting": "Candida albicans [12]", "result": 7.7, "unit": "%"},
      {"measurement": "Activity", "setting": "Candida albicans [13]", "result": 8.3, "unit": "%"},
      {"measurement": "Activity", "setting": "Candida albicans [14]", "result": 61, "unit": "%"},
      {"measurement": "inhibition", "setting": "Candida albicans [15]", "result": "Dose-dependent effect"},
      {"measurement": "Activity", "setting": "Candida albicans [16]", "result": 42, "unit": "%"},
      {"measurement": "Activity", "setting": "Candida albicans [17]", "result": 3.7, "unit": "%"},
      {"measurement": "Activity", "setting": "Candida albicans [18]", "result": "Active"},
      {"measurement": "MIC", "setting": "Scedosporium apiospermum", "result": 3, "unit": "µg/mL"},
      {"measurement": "Activity", "setting": "Candida albicans [19]", "result": 3.2, "unit": "%"},
      {"measurement": "MIC", "setting": "Rhizopus arrhizus [20]", "result": 0.0625, "unit": "µg/mL"},
      {"measurement": "Activity", "setting": "Candida albicans [21]", "result": 23.1, "unit": "%"},
      {"measurement": "inhibition", "setting": "Candida albicans [22]", "result": 32, "unit": "%"},
      {"measurement": "inhibition", "setting": "Candida albicans [23]", "result": 53, "unit": "%"},
      {"measurement": "Activity", "setting": "[24]", "result": "Toxic"},
      {"measurement": "Activity", "setting": "[25]", "result": "Non-Toxic"},
      {"measurement": "Activity", "setting": "Candida albicans [26]", "result": 1.8, "unit": "%"},
      {"measurement": "Survival", "setting": "Candida albicans [27]", "result": "Active"},
      {"measurement": "Activity", "setting": "Candida albicans [28]", "result": "Active"},
      {"measurement": "Activity", "setting": "Candida albicans [29]", "result": 25.2, "unit": "%"}
    ]}
  ]
}
